Marks after values point to notes of the source that are not given here.
Key:
murine model of NOMID = settings: cited from earlier work
[1] = test system: rat streptococcal cell wall arthritis model; settings: cited from earlier work
IL-6 [2] = assay: Ex vivo lipopolysaccharide-stimulated whole blood PD assay, IL-6; format: cell-based, human
Summary of the method: (§1)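 Healthy adults were dosed orally, fasted. 10 mL blood was drawn: SAD pre-dose, 1, 12 and 24 h; MAD days 1 and 7 pre-dose, 4 and 12 h. Each analyte was read unstimulated, after ex vivo LPS, and after LPS plus 10 μM added test compound. Values were scaled to % day 1 pre-dose (LPS as maximum signal, spiked LPS as maximum inhibition). Plasma levels vs % inhibition were fit by inhibitory Emax (E0, Imax, IC50).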

IL-1β = assay: Ex vivo lipopolysaccharide-stimulated whole blood PD assay, IL-1β; format: cell-based, human
Summary of the method: as §1

neutrophils = assay: Clinical laboratory neutrophil counts; format: in vivo, human; settings: 50 mg BID group
TNF-α = assay: Ex vivo lipopolysaccharide-stimulated whole blood PD assay, TNF-α; format: cell-based, human
Summary of the method: as §1

IL-6 [3] = assay: Human whole blood stimulated with IL-1β, IL-6 inhibition; format: cell-based; settings: data not shown
[4] = test system: p-HSP27 (phosphorylated heat shock protein 27); assay: Ex vivo lipopolysaccharide-stimulated whole blood PD assay, p-HSP27; format: cell-based, human; settings: inhibitory Emax model, all SAD/MAD cohorts
Summary of the method: as §1

[5] = Plasma pharmacokinetics, multiple ascending dose cohorts; format: in vivo, human; settings: for Tmax at 7 day: median (range)
[6] = Safety and tolerability assessments; format: in vivo, human; settings: for Deaths / Discontinuations due to TEAEs / Number of TEAEs / Patients reporting TEAEs / Serious TEAEs: ATI-450 n=24
[7] = Plasma pharmacokinetics, single ascending dose cohorts; format: in vivo, human; settings: for Tmax / half-life / AUC(0-inf) / AUC(0-t) / Cmax / Vd/F: human, plasma, oral; for CL/F: fasted, mean ± SD
[8] = inhibitory Emax model, all SAD/MAD cohorts
[9] = maximum observed (up to), versus baseline
[10] = SAD and MAD cohorts, ATI-450 n=48

Compound: Cc1cnc(-c2ccnc(C(C)(C)O)n2)cc1-n1c(C)cc(OCc2ncc(F)cc2F)c(Cl)c1=O [ATI-450]
- Effect on bone marrow levels of IL-1β (murine model of NOMID; NOMID mice, relative to placebo): reduction in bone marrow levels of IL-1β
- Effect on disease (murine model of NOMID; transgenic NOMID mice): dramatic attenuation of disease
- Effect in arthritis model [1]: joint protective effects and preserved bone mineral density
- inhibition at 50 mg (IL-6 [2]; Homo sapiens, 168 h, read-out: IL-6 inhibition): > 50%
- Imax (maximum percent inhibition) (IL-6 [2]; [8]): greater than 96%
- Imax (maximum percent inhibition) (IL-1β; [8]): 74%
- Inhibition of IL-1β versus baseline (IL-1β; [9]): ≤ 83.0%
- Neutrophil count (neutrophils; day 7 (baseline 3318.4 cells/μL)): 2514.4 cells/μL
- Mean reduction in neutrophils (neutrophils; day 7 versus baseline): 24%
- Imax (maximum percent inhibition) (TNF-α; [8]): greater than 96%
- Inhibition of TNF-α versus baseline (TNF-α; [9]): up to 92.7%
- Potency for inhibiting IL-6 (IL-6 [3]): comparable to that for TNF-α and IL-8
- Imax (maximum percent inhibition) [4]: greater than 96%
- CLss/F ([5]; 10 mg BID, day 7, mean ± SD): 37.4 ± 10.9 L/h
- Cmin ([5]; 10 mg BID, day 7, mean ± SD): 8.1 ± 3.1 ng/mL
- Rac, AUCtau (accumulation ratio for AUCtau) ([5]; 10 mg BID, day 7, mean ± SD): 1.4 ± 0.3
- Rac, Cmax (accumulation ratio for Cmax) ([5]; 10 mg BID, day 7, mean ± SD): 1.6 ± 0.6
- CLss/F ([5]; 30 mg BID, day 7, mean ± SD): 33.9 ± 5.9 L/h
- Cmin ([5]; 30 mg BID, day 7, mean ± SD): 28.8 ± 10.7 ng/mL
- Rac, AUCtau (accumulation ratio for AUCtau) ([5]; 30 mg BID, day 7, mean ± SD): 1.4 ± 0.3
- Rac, Cmax (accumulation ratio for Cmax) ([5]; 30 mg BID, day 7, mean ± SD): 1.2 ± 0.3
- CLss/F ([5]; 50 mg BID, day 7, mean ± SD): 37.3 ± 11.7 L/h
- Cmin ([5]; 50 mg BID, day 7, mean ± SD): 58.7 ± 32.8 ng/mL
- Rac, AUCtau (accumulation ratio for AUCtau) ([5]; 50 mg BID, day 7, mean ± SD): 1.3 ± 0.4
- Rac, Cmax (accumulation ratio for Cmax) ([5]; 50 mg BID, day 7, mean ± SD): 1.3 ± 0.5
- Increase in AUCtau over dose range ([5]; 10 to 50 mg BID, day 1): 5.9 fold
- Increase in Cmax over dose range ([5]; 10 to 50 mg BID, day 1): 5.4 fold
- Increase in AUCtau over dose range ([5]; 10 to 50 mg BID, day 7): 5.2 fold
- Increase in Cmax over dose range ([5]; 10 to 50 mg BID, day 7): 4.2 fold
- Day of administration by which steady state appeared to be reached ([5]; all BID dose levels, based on mean Ctrough days 2 through 6): ≤ 2 days
- AUC ([5]; human, plasma, oral, 10 mg): 288 ± 81.5 ng·h/mL
- AUC(0-t) ([5]; human, plasma, oral, 10 mg): 365 ± 111 ng·h/mL
- Cmax at 7 day ([5]; human, plasma, oral, 10 mg): 51.8 ± 15.8 ng/mL
- Vd/F ([5]; human, plasma, oral, 10 mg): 517 ± 203 L
- concentration at 7 day ([5]; human, plasma, oral, 10 mg): 24 ± 6.8 ng/mL
- half-life ([5]; human, plasma, oral, 10 mg, t1/2, 10 mg BID, day 7, mean ± SD): 9.6 ± 2.1 h
- Tmax at 7 day ([5]; human, plasma, oral, 10 mg, 10 mg BID, day 7): 2 h
- AUC ([5]; human, plasma, oral, 30 mg): 909 ± 163 ng·h/mL
- AUC(0-t) ([5]; human, plasma, oral, 30 mg): 1200 ± 309 ng·h/mL
- Cmax at 7 day ([5]; human, plasma, oral, 30 mg): 146 ± 33.6 ng/mL
- Vd/F ([5]; human, plasma, oral, 30 mg): 483 ± 85.1 L
- concentration at 7 day ([5]; human, plasma, oral, 30 mg): 75.6 ± 13.4 ng/mL
- half-life ([5]; human, plasma, oral, 30 mg, t1/2, 30 mg BID, day 7, mean ± SD): 10.3 ± 3.2 h
- Tmax at 7 day ([5]; human, plasma, oral, 30 mg, 30 mg BID, day 7): 2 h
- AUC ([5]; human, plasma, oral, 50 mg): 1510 ± 660 ng·h/mL
- AUC(0-t) ([5]; human, plasma, oral, 50 mg): 2260 ± 1070 ng·h/mL
- Cmax at 7 day ([5]; human, plasma, oral, 50 mg): 219 ± 77.8 ng/mL
- Vd/F ([5]; human, plasma, oral, 50 mg): 586 ± 163 L
- concentration at 7 day ([5]; human, plasma, oral, 50 mg): 126 ± 55 ng/mL
- half-life ([5]; human, plasma, oral, 50 mg, t1/2, 50 mg BID, day 7, mean ± SD): 11.6 ± 3.7 h
- Tmax at 7 day ([5]; human, plasma, oral, 50 mg, 50 mg BID, day 7): 3 h
- half-life ([5]; human, plasma, oral, Mean t1/2 across all SAD and MAD cohorts, all SAD and MAD cohorts): 9 to 12 h
- half-life ([5]; human, plasma, oral, Mean terminal t1/2 across doses, 10 to 50 mg BID, day 7): 9 to 12 h
- Tmax ([5]; human, plasma, oral, Median tmax across all SAD and MAD cohorts, all SAD and MAD cohorts): 2 to 4 h
- Deaths ([6]; MAD cohort): 0
- Discontinuations due to TEAEs ([6]; MAD cohort): 0
- Number of TEAEs ([6]; MAD cohort): 24
- Patients reporting TEAEs ([6]; MAD cohort): 12 (50.0) n (%)
- Serious TEAEs ([6]; MAD cohort): 0
- Subjects with TEAEs considered related to study drug ([6]; SAD 10 mg cohort): 0 subjects
- Subjects with TEAEs considered related to study drug ([6]; SAD 30 mg cohort (nausea, headache, dizziness)): 2 [33%] subjects
- Subjects with TEAEs considered related to study drug ([6]; SAD 50 mg cohort (headache)): 1 [17%] subjects
- Subjects with TEAEs considered related to study drug ([6]; SAD 100 mg cohort (dizziness)): 1 subjects
- Findings in vital signs, electrocardiograms, or clinical laboratory values ([6]; SAD and MAD cohorts): No clinically significant findings
- TEAE: Abdominal pain [6, 10]: 2 (4.2) n (%)
- TEAE: Constipation [6, 10]: 3 (6.3) n (%)
- TEAE: Dizziness [6, 10]: 6 (12.5) n (%)
- TEAE: Headache [6, 10]: 10 (20.8) n (%)
- TEAE: Nausea [6, 10]: 2 (4.2) n (%)
- TEAE: Upper respiratory tract infection [6, 10]: 3 (6.3) n (%)
- TEAE: Vomiting [6, 10]: 0 n (%)
- Deaths ([6]; SAD cohort): 0
- Discontinuations due to TEAEs ([6]; SAD cohort): 0
- Number of TEAEs ([6]; SAD cohort): 15
- Patients reporting TEAEs ([6]; SAD cohort): 7 (29.2) n (%)
- Serious TEAEs ([6]; SAD cohort): 0
- Tmax [7]: 2 to 4 h
- half-life [7]: 8.5 to 11.2 h
- AUC(0-inf) ([7]; 10 mg): 285 ± 78.4 ng·h/mL
- AUC(0-t) ([7]; 10 mg): 276 ± 77.8 ng·h/mL
- Cmax ([7]; 10 mg): 39.4 ± 10.4 ng/mL
- Tmax ([7]; 10 mg): 2 h
- Vd/F ([7]; 10 mg): 430 ± 124 L
- half-life ([7]; 10 mg): 8.5 ± 3.2 h
- AUC(0-inf) ([7]; 30 mg): 1100 ± 247 ng·h/mL
- AUC(0-t) ([7]; 30 mg): 1070 ± 244 ng·h/mL
- Cmax ([7]; 30 mg): 122 ± 33.4 ng/mL
- Tmax ([7]; 30 mg): 4 h
- Vd/F ([7]; 30 mg): 451 ± 202 L
- half-life ([7]; 30 mg): 10.7 ± 3.3 h
- AUC(0-inf) ([7]; 50 mg): 1460 ± 270 ng·h/mL
- AUC(0-t) ([7]; 50 mg): 1430 ± 254 ng·h/mL
- Cmax ([7]; 50 mg): 161 ± 20.4 ng/mL
- Tmax ([7]; 50 mg): 3 h
- Vd/F ([7]; 50 mg): 445 ± 94.7 L
- half-life ([7]; 50 mg): 9.1 ± 2.4 h
- AUC(0-inf) ([7]; 100 mg): 3650 ± 523 ng·h/mL
- AUC(0-t) ([7]; 100 mg): 3490 ± 476 ng·h/mL
- Cmax ([7]; 100 mg): 426 ± 111 ng/mL
- Tmax ([7]; 100 mg): 2 h
- Vd/F ([7]; 100 mg): 440 ± 190 L
- half-life ([7]; 100 mg): 11.2 ± 5.8 h
- CL/F ([7]; single dose 10 mg): 37.0 ± 8.8 L/h
- CL/F ([7]; single dose 30 mg, one subject excluded): 28.4 ± 7.1^a L/h
- CL/F ([7]; single dose 50 mg): 35.1 ± 6.3 L/h
- CL/F ([7]; single dose 100 mg): 27.9 ± 4.3 L/h
- Increase in AUC0-inf across dose range ([7]; single doses, 10 to 100 mg): ~12.8 fold
- Increase in AUC0-t across dose range ([7]; single doses, 10 to 100 mg): ~12.6 fold
- Increase in Cmax across dose range ([7]; single doses, 10 to 100 mg): approximately 10.8 fold

— article PMC8203602 (Clinical Pharmacology : Advances and Applications, 2021)
